The source made the active and inactive calls.
How the values were obtained:
Type in all cases: functional, cell-based
A549 [1] = test: Cytotoxicity against human A549 cells at 0.1 to 5 uM by SRB assay; settings: TDE = time-dependent effect
Procedure, shortened: (§1)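 Cells grown in minimal essential medium with 10% FBS, penicillin and streptomycin, then exposed in triplicate to […] test agent or doxorubicin for 48 h at 37 °C under 5% CO2. Cells fixed with cold TCA, stained with 0.4% SRB in 1% acetic acid; bound dye dissolved in buffer, OD read at 565 nm. Viability expressed as % of untreated cells; IC50 by non-linear regression.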

A549 [2] = test: Cytotoxicity against human A549 cells after 48 hrs by SRB assay; procedure, shortened: as §1
SK-N-SH [3] = test: Cytotoxicity against human SK-N-SH cells at 0.5 uM after 48 hrs by SRB assay
SK-N-SH [4] = test: Cytotoxicity against human SK-N-SH cells after 48 hrs by SRB assay; procedure, shortened: as §1
MCF7 [5] = test: Cytotoxicity against human MCF7 cells after 48 hrs by SRB assay; procedure, shortened: as §1
SK-N-SH [6] = test: Cytotoxicity against human SK-N-SH cells at 0.1 to 5 uM by SRB assay; settings: TDE = time-dependent effect; procedure, shortened: as §1
MCF7 [7] = test: Cytotoxicity against human MCF7 cells at 0.1 to 5 uM by SRB assay; settings: TDE = time-dependent effect; procedure, shortened: as §1
SK-N-SH [8] = test: Cytotoxicity against human SK-N-SH cells at 5 uM after 48 hrs by SRB assay; procedure, shortened: as §1
SK-N-SH [9] = test: Cytotoxicity against human SK-N-SH cells at 0.1 uM after 48 hrs by SRB assay; procedure, shortened: as §1

Measured: Activity

COc1cccc(-c2cc(C(=O)O)n(CC(O)COc3cccc4[nH]c5ccccc5c34)n2)c1 (stereo not drawn)
active: A549 [1] tde | A549 [2] Dose-dependent effect | SK-N-SH [3] | SK-N-SH [4] Dose-dependent effect | MCF7 [5] Dose-dependent effect | SK-N-SH [6] tde | MCF7 [7] tde

O=C(O)c1cc(-c2ccccc2[N+](=O)[O-])nn1CC(O)COc1cccc2[nH]c3ccccc3c12 (stereo not drawn)
active: A549 [1] tde | A549 [2] Dose-dependent effect | SK-N-SH [3] | SK-N-SH [4] Dose-dependent effect | MCF7 [5] Dose-dependent effect | SK-N-SH [6] tde | MCF7 [7] tde

O=C(O)c1cc(-c2cccc([N+](=O)[O-])c2)nn1CC(O)COc1cccc2[nH]c3ccccc3c12 (stereo not drawn)
active: A549 [1] tde | A549 [2] Dose-dependent effect | SK-N-SH [3] | SK-N-SH [4] Dose-dependent effect | MCF7 [5] Dose-dependent effect | SK-N-SH [6] tde | MCF7 [7] tde

COc1ccc(-c2cc(C(=O)O)n(CC(O)COc3cccc4[nH]c5ccccc5c34)n2)cc1 (stereo not drawn)
active: A549 [1] tde | A549 [2] Dose-dependent effect | SK-N-SH [3] | SK-N-SH [4] Dose-dependent effect | MCF7 [5] Dose-dependent effect | SK-N-SH [6] tde | MCF7 [7] tde | SK-N-SH [8]

Cc1ccc(-c2cc(C(=O)O)n(CC(O)COc3cccc4[nH]c5ccccc5c34)n2)cc1 (stereo not drawn)
active: A549 [1] tde | A549 [2] Dose-dependent effect | SK-N-SH [3] | SK-N-SH [4] Dose-dependent effect | MCF7 [5] Dose-dependent effect | SK-N-SH [6] tde | MCF7 [7] tde

COc1cccc2c1C(=O)c1c(O)c3c(c(O)c1C2=O)C[C@@](O)(C(=O)CO)C[C@@H]3O[C@H]1C[C@H](N)[C@H](O)[C@H](C)O1
active: A549 [1] tde | A549 [2] Dose-dependent effect | SK-N-SH [4] Dose-dependent effect | MCF7 [5] Dose-dependent effect | SK-N-SH [6] tde | MCF7 [7] tde

O=C(O)c1cc(-c2ccc([N+](=O)[O-])cc2)nn1CC(O)COc1cccc2[nH]c3ccccc3c12 (stereo not drawn)
active: A549 [1] tde | A549 [2] Dose-dependent effect | SK-N-SH [3] | SK-N-SH [4] Dose-dependent effect | MCF7 [5] Dose-dependent effect | SK-N-SH [6] tde | MCF7 [7] tde

Cc1cccc(-c2cc(C(=O)O)n(CC(O)COc3cccc4[nH]c5ccccc5c34)n2)c1 (stereo not drawn)
active: A549 [1] tde | A549 [2] Dose-dependent effect | SK-N-SH [9] | SK-N-SH [3] | SK-N-SH [4] Dose-dependent effect | MCF7 [5] Dose-dependent effect | SK-N-SH [6] tde | MCF7 [7] tde | SK-N-SH [8]
